Source: PubChem
Hck Nef HTS = inhibitors of Nef-activated human Hck kinase, primary screen, biochemical, Z-Lyte FRET, 384-well, Hck-YEEI | Tyrosine-protein kinase HCK (Homo sapiens), P08631 | AID 463187, 2010 | Recombinant Hck-YEEI plus Nef, Z-Lyte FRET kinase assay | inhibition, % at 20 µM | actives 0.68% (n = 220,000);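 active = Hck-Nef kinase inhibition above about 50%, limit read from the data; inactive = inhibition below that limit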
Target sequence (P08631 whole entry, looked up): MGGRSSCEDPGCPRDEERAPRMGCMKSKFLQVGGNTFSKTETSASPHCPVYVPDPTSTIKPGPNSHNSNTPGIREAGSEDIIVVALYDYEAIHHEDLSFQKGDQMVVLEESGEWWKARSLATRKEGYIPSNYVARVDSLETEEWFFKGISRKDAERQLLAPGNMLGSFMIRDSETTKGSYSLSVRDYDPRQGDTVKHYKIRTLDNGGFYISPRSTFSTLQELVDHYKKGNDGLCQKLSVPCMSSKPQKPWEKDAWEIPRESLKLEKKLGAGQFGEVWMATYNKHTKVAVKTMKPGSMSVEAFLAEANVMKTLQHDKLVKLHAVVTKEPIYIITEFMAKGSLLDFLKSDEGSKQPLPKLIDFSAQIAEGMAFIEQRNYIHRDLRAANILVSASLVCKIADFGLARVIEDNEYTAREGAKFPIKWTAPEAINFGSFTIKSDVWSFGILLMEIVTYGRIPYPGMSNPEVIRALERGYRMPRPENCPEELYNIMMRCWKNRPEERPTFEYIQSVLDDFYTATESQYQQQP
RanGTP-Imp inh = inhibitors of RanGTP-importin-beta interaction, primary screen, biochemical, FRET, CFP-Ran, YFP-importin-beta, homogeneous. Ran GTPase (GTP-bound) - importin-beta complex. cell-free CFP-Ran/YFP-importin-beta FRET ratio. inhibition, % (test concentration not listed). actives 1.1% (n = 300,000). AID 2216, 2009;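 active = more than half of the replicate wells show a fall in the fluorescence ratio signal beyond about 16%, limit read from the data, passing the limit was not always enough; inconclusive = exactly half of the replicate wells pass the set limit; inactive = fewer than half of replicates pass the limit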
zVAD death inh = inhibitors of zVAD-triggered necroptosis, primary screen, L929 cells; L929 zVAD necroptosis rescue, ATP luminescence, 24 h; with zVAD 60 µM; viability rescue, % at 10 µM; actives 0.38% (n = 220,000); AID 1377, 2008;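 active = activation, scaled between plate controls, above about 75%, limit read from the data; inactive = activation under that limit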
TNF death inh = inhibitors of TNF-alpha triggered necroptosis, primary screen, cell-based, Jurkat FADD-/-, single concentration. Jurkat FADD-/- TNF necroptosis rescue, ATP luminescence, 24 h; 0 = TNF only, 100 = no-TNF cells. activation (protection from cell death), % at 10 µM. actives 0.068% (n = 220,000);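 active = activation, meaning protection from cell death, of at least 50% relative to plate controls; inactive = activation below 50%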;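 note: necroptosis triggered by 40 ng/mL TNF-alpha added together with compound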
Runt-CBFb FRET = inhibitors of RUNX1 Runt–CBFb binding, primary screen, biochemical, FRET, Cerulean-Runt, Venus-CBFb, uHTS | Cerulean-Runt/Venus-CBFb FRET ratio 530/480, 1 h | inhibition, % at 20 µM | Runt-related transcription factor 1 (Homo sapiens) + Core-binding factor subunit beta … | AID 1496, 2009 | actives 0.46% (n = 220,000);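 active = inhibition over about 50% at 20 µM in the single-dose screen, limit read from the data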
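Doses: 20 µM compound in 1% DMSO | Material: Cerulean-labeled Runt domain protein | Amount: Each fluorescent fusion protein 100 nM | Schedule: Two 1 h room-temperature incubations shielded from light | Measured by: FRET fluorescence | Evaluation: Loss of energy transfer signal | Controls: Unlabeled CBFb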
Runt-SMMHC FRET = inhibitors of RUNX1 Runt–CBFb-SMMHC binding, primary screen, biochemical, FRET, Cerulean-Runt, Venus-CBFb-SMMHC, uHTS; Runt-related transcription factor 1 (Homo sapiens) + Core-binding factor subunit beta …; Cerulean-Runt/Venus-CBFb-SMMHC FRET ratio 530/480, 1 h; inhibition, % at 20 µM; actives 0.74% (n = 220,000); AID 1434, 2008;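 active = mean inhibition across duplicate retests at 20 µM reaching about 50%, limit read from the data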;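 note: inhibitors lower the FRET ratio by blocking Runt binding to CBFb-SMMHC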
Numbers stand for hits; n = inactive; u = inconclusive; x = no result shown. Compounds with a hit are over-represented: about 2.1% of the library has one in this group of screens.

SMILES | Hck Nef HTS | RanGTP-Imp inh | zVAD death inh | TNF death inh | Runt-CBFb FRET | Runt-SMMHC FRET
N#CC(C#N)=C1C=CC=CN1/C(=C\c1ccccc1Cl)C(=O)c1ccccc1 | n | x | x | n | n | n
CCOC(=O)c1sc(N=NC2=C(O)CCCC2=O)c(C(=O)OCC)c1C | 51.4 | n | n | n | n | n
COc1ccc(-c2oc3cccnc3c2C#CCO)cc1 | x | n | x | x | x | x
CCn1nc(NC(=O)c2cccnc2)c2cc3ccccc3nc21 | n | 19 | n | n | n | n
CN1CCc2c(sc3c2C(=O)NC(c2ccc(-c4cccc(Cl)c4)o2)N3)C1 (stereo unspecified) | n | 103 | n | n | 115 | 85
CC1C2(C)OC(=N)C(C#N)(C(C)O2)C1(C#N)C#N (stereo unspecified) | n | 22 | n | n | 101 | 52
Cc1ccc(Nc2cc(C)nc3nnnn23)cc1 | n | n | n | n | n | n
CCc1nc(N=C(N)N)nc2ccccc12 | n | n | n | n | n | n
CC(C)(C)n1nc2c(c1NC(=O)Cc1ccccc1)CS(=O)(=O)C2 | n | x | n | n | n | n
CN1CC=C2C(C#N)=C(N)C(C#N)(C#N)[C@H](c3ccoc3)[C@H]2C1 | n | 51 | n | n | n | 59
Cc1ccc(/C=C2/C(=O)N=C(N)N2C)s1 | n | n | n | n | n | n
Nn1cnc2scc(-c3ccco3)c2c1=O | x | n | x | x | x | x
Cc1ccc(C(C(=O)NC(C)(C)C)N(Cc2cccnc2)C(=O)C(=O)NC2CCCCC2)o1 (stereo unspecified) | n | n | n | n | n | n
CC(C)(C)NS(=O)(=O)c1ccc(NC(=O)C2CCCCC2)cc1 | n | n | n | n | n | n
O=C(O)Cn1c2c(c3ccccc31)CCCC2 | n | 28.6 | n | n | n | n
COc1ccc(-n2c(C)nc3sc4c(c3c2=O)CCCC4)cc1 | n | n | n | 89 | n | n
CCn1cc(S(=O)(=O)Nc2cc(C)ccc2F)cn1 | x | n | x | x | x | x
Cc1cc(C)cc(N=Cc2c(O)c3ccccc3oc2=O)c1 | n | n | n | n | n | 87
COc1cc2ncnc(NCc3cccc(Cl)c3)c2cc1OC | 65 | n | n | n | n | n
CCC(=O)Oc1ccc2c(C)c(Cl)c(=O)oc2c1 | 109 | 25 | n | n | 83 | 127
CSc1nsc(N/N=C/c2ccc3c(c2)OCO3)c1C#N | n | 20 | n | n | n | n
COc1ccccc1CNC(=O)c1cccc(NC(=O)c2ccccc2)c1 | n | n | n | n | n | n
CCOC(=O)Cn1c2ccccc2c2nc3ccccc3nc21 | n | n | n | n | n | n
COc1cc2c(cc1/C=C/C(=O)O)OC(C)C2 (stereo unspecified) | n | n | n | n | n | n
C/C(=N\NC(=O)c1cccc(O)c1)c1ccc(NC(=O)Cc2ccccc2)cc1 | x | n | x | x | x | x
SMILES | Hck Nef HTS | RanGTP-Imp inh | zVAD death inh | TNF death inh | Runt-CBFb FRET | Runt-SMMHC FRET
CC(Oc1ccc(F)cc1)C(O)CCN(C)C (stereo unspecified) | n | n | n | n | n | n
O=C(NN=C(Cc1ccccc1)Cc1ccccc1)C1CC1 | n | 34.3 | n | n | n | n
CCOC(=O)/C(=C/c1ccc(N2CCC(c3ccccc3)=N2)cc1)C(C)=O | n | n | x | n | n | 79
COCCCNC(=O)Cn1c(=O)n(CCCCCC(=O)NCc2ccc3c(c2)OCO3)c(=O)c2sccc21 | n | u | n | n | n | n
O=C(O)CCC(=O)Nc1ccc(Br)c(Cl)c1 | n | n | n | n | 100 | n
CN1CC=C2C(C#N)=C(N)C(C#N)(C#N)C(c3cccc(Cl)c3Cl)C2C1 (stereo unspecified) | n | 37 | n | n | n | 62
O=c1oc2ccccc2n1CCn1c2ccccc2c2nc3ccccc3nc21 | n | 28 | n | n | n | n
CCOC(=O)c1cc(-c2ccccc2)nc2nc(N3CCCCC3)sc12 | n | n | n | n | n | n
O=C(O)c1cc(-c2ccc(Br)s2)nc2ccccc12 | x | 18 | x | x | x | x
CCn1c(=N)c(C(=O)OC)cc2c(=O)n3ccccc3nc21 | x | x | x | x | n | n
Fc1ccccc1C1c2[nH]c3ccccc3c2CCN1Cc1ccoc1 (stereo unspecified) | n | n | n | n | x | x
CCOC(=O)N1CCN(C(=O)CCNS(=O)(=O)c2cc(Br)cnc2N)CC1 | n | n | 86 | n | n | n
Cc1ccc(-c2nc(C=Nc3ccc(O)cc3)c(O)o2)cc1 | n | 22 | n | n | n | n
Cn1cc(/C=C/C(=O)c2ccccc2)c2ccccc21 | n | 36 | n | n | n | n
O=c1c2c3c(sc2ncn1Cc1ccc(F)cc1)CCC3 | n | n | n | 92.5 | n | n
O=[N+]([O-])c1ccc(P(=O)(Cc2ccccc2)c2ccccc2O)cc1 (stereo unspecified) | x | n | x | x | x | x
COC(=O)[C@@H]1[C@@H](C)N(Cc2ccccc2)C(=O)N[C@H]1c1cccc(C(F)(F)F)c1 | n | n | n | n | n | n
O=C(O)c1ccc(N/N=C/C2=Cc3ccccc3OC2)cc1 | n | 21 | n | n | n | n
COc1ccc(CNC(=O)C/C(C)=N/NC(=O)C(c2ccccc2)c2ccccc2)cc1 | n | n | 91 | n | n | n
Cc1ccc2cc3c(NC(=O)c4ccco4)nn(CC(C)C)c3nc2c1 | n | 39 | n | n | n | n
CCS(=O)(=O)N1Cc2ccccc2CC1C(=O)N(C)CC(=O)Nc1cccc(F)c1 (stereo unspecified) | x | n | x | x | x | x
Cn1cc(/C=C(\C#N)C(=O)Nc2ncc(Cc3cccc(Cl)c3)s2)c2ccccc21 | n | n | n | n | n | n
Cn1nc(-c2ccc(C(=O)NCCO)cc2)c2ccccc2c1=O | n | n | n | n | n | n
Cc1cc(C(C)(C)C)cc(C)c1C(=O)O | n | n | n | n | n | n
CCOc1ccc2nc(Cl)c(C3CC(c4ccco4)=NN3S(=O)(=O)c3ccccc3)cc2c1 (stereo unspecified) | 59 | n | n | n | n | n
Cc1ccc(Nc2nc3ccccc3nc2-n2nc(C)cc2C)cc1 | n | 30.7 | n | n | n | n
CCOC(=O)N1CCC(N2CCCC(CO)(Cc3cccc(Cl)c3)C2)CC1 (stereo unspecified) | n | n | n | n | n | n
COc1ccc2nc(N3CCCC3)c(C#N)cc2c1 | n | n | n | n | 60 | x
COc1ccccc1-n1c(-c2ccccc2)c[nH]c1=S | n | u | n | n | n | 54
COc1ccc(-c2cc(C(=O)Nc3cc(Br)ccc3O)no2)cc1 | x | n | x | x | x | x
